From ChEMBL document CHEMBL2417547 (J Med Chem, 2013) come the findings set out here.

The structures appear in SMILES notation.

The inhibition is how much of the control response was suppressed. The low end stands for a response near the control, the high end for a response far below the control. One may read the IC50 as the concentration that inhibits the measured activity by half. Read a low IC50 as inhibition by little substance. For orientation: half-life means the time in which the quantity being followed falls by half. Read a high half-life as slow loss.

Data set [1] addresses T1, CYP19 (aromatase) (Homo sapiens, UniProt P11511).
T1 sequence (P11511 whole entry): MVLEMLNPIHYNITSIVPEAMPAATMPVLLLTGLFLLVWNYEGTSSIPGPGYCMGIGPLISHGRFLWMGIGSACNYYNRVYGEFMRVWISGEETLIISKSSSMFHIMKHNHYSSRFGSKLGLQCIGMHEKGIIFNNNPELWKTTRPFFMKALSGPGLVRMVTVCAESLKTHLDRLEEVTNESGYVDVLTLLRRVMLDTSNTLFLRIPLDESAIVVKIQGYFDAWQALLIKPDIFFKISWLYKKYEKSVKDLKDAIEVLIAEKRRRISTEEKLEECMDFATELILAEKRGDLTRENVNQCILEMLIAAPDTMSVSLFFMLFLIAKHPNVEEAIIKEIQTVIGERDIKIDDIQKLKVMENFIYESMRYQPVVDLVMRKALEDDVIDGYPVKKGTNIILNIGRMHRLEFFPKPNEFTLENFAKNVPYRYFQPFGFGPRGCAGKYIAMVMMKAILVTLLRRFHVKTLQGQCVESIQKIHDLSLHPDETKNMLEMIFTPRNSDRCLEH
The data set is described as follows: Inhibition of microsomal CYP19 in human placenta using [1beta-3H]-androstenedione as substrate at 2 uM by 3H2O method relative to control. The settings on record: placental microsomes, probe [1beta-3H]-androstenedione. The gist of the method:
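Human placental microsomes as the CYP19 source, with [1β-3H]androstenedione at 500 nM. Activity read by 3H2O release. Compound at 2 μM. Percent inhibition is the mean of at least three experiments (deviations <25%); values ≤5% are not significant.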

The target of data set [2] is T2, CYP17 (Homo sapiens, UniProt P05093).
T2 sequence (P05093 whole entry): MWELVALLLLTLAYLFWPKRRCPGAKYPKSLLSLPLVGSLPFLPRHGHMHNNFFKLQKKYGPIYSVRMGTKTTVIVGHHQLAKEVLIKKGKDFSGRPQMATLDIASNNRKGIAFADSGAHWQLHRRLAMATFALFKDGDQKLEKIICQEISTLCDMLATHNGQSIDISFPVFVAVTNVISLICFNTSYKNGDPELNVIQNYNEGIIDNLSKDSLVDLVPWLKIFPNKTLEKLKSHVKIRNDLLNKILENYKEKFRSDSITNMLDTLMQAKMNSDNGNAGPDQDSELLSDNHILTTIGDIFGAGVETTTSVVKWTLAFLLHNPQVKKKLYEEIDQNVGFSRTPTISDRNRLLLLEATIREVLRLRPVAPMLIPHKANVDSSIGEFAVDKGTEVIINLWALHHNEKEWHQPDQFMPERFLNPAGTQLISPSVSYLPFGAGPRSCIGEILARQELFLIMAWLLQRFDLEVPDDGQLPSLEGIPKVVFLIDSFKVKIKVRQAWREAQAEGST
Kind of data set: Inhibition of human CYP17 expressed in Escherichia coli co-expressing rat NADPH-P450 reductase using progesterone as substrate at 2 uM relative to control. As to conditions: probe progesterone. The method, boiled down:
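Human CYP17 expressed in E. coli, co-expressing rat NADPH-P450 reductase. Progesterone substrate at 25 μM with NADPH cofactor. Test compound at 2 μM. Percent inhibition is the mean of at least three experiments (deviations <25%); values ≤5% are treated as not significant.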

For data set [3], the target named is Cytochrome P450 3A4 (Homo sapiens, UniProt P08684). The data set is described as follows: Inhibition of CYP3A4 (unknown origin) using 7-benzyloxy trifluoromethylcoumarin as substrate. Type of data set: ADME. The method, boiled down:
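Commercial CYP3A4/BFC inhibitor screening kit with 7-benzyloxy-trifluoromethylcoumarin as substrate at 50 μM, run per the kit instructions. IC50 determined.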

A short description of data set [4]: Half life in rat liver S9 fraction at 1 uM by LC-MS/MS analysis. It is filed as ADME, subcellular. The method, boiled down: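 Test compound at 1 μM with 1 mg/mL pooled rat liver S9, 2 mM NADPH regenerating system, 1 mM UDPGA and 0.1 mM PAPS (phase I and II), 37 °C. Sampled at 0, 5, 15 and 60 min and quenched with 2 volumes of cold acetonitrile containing internal standard. Remaining compound measured by LC-MS/MS to give t1/2 and CLint; mean of more than three repeats.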

Data set [5] in a line: Half life in human plasma at 1 uM by LC-MS/MS analysis. It is filed as ADME, cell-free. The gist of the method: (§1)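 Compound at 1 μM in pooled heparinized plasma of the stated species, 37 °C, sampled at 0, 10, 30, 60 and 150 min. Proteins precipitated with 5 volumes of cold acetonitrile containing internal standard. Remaining compound quantified by LC-MS/MS to give half-life.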

Data set [6] can be described thus: Half life in rat plasma at 1 uM by LC-MS/MS analysis. Type of data set: ADME, cell-free. The method, boiled down: as §1
Data set [7] deals with T3, Cytochrome P450 11B1, mitochondrial (Rattus norvegicus, UniProt P15393).
T3 sequence (P15393 whole entry): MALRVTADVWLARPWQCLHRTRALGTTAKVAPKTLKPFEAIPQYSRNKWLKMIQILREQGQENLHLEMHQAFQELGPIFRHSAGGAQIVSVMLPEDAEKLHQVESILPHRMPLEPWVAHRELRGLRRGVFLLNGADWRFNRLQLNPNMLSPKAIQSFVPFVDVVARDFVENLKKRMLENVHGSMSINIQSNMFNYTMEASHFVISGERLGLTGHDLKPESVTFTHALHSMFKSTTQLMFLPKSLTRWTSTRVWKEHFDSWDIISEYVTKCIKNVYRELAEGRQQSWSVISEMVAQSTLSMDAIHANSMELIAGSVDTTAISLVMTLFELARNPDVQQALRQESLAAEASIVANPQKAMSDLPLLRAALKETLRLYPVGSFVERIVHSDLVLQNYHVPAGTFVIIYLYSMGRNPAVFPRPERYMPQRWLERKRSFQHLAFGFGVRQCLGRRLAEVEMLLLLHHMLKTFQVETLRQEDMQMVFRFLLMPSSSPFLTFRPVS
Kind of data set: Inhibition of rat CYP11B1 expressed in hamster V79MZh cells using [1,2-3H]-11-deoxycorticosterone as substrate. It is filed as cell-based. The method, boiled down: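 V79MZh cells expressing rat CYP11B1 were incubated with [1,2-3H]-11-deoxycorticosterone (100 nM) and inhibitor at varying concentrations. IC50 is the mean of more than three repeats.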

Data set [8] is described as follows: Cytotoxicity against HEK293 cells after 24 hrs. It is filed as cell-based. The settings on record: human, read-out: LC50. The gist of the method:
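HEK 293 cells seeded at 2 × 10⁵ cells per well; compounds added 24 h after seeding at 1% final DMSO. Living cell mass determined after 24 h incubation; LC₅₀ calculated. Doxorubicin positive control, rifampicin negative control. Mean of more than three repeats.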

Chain of Cytochrome P450 3A4 (P08684 whole entry): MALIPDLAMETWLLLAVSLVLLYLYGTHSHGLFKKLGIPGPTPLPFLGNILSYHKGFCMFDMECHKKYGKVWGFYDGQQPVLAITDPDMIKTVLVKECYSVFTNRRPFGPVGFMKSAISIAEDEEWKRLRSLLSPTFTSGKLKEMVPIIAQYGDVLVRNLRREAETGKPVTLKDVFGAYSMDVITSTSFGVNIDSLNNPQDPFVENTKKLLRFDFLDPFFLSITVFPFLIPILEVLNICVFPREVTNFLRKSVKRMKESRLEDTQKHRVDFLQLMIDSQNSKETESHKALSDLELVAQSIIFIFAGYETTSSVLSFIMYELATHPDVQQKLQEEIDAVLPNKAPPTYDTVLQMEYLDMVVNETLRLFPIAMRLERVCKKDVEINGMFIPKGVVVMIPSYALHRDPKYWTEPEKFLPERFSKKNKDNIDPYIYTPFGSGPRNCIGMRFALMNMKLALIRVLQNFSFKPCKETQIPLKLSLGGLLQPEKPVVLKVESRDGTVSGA

With `Cc1cncc(Cc2ccc(-c3ccccc3)nc2)c1`, the inhibition at 2 µM was determined as 1% in data set [1] and 5% in data set [2]. Further, the values for the IC50 in data set [3] and in data set [7] were 1.1 µM and 2.44 µM, respectively. The half-life at 1 µM is 0.267 h in data set [4], above 2.5 h in data set [5] and above 2.5 h in data set [6]. Besides, in data set [8], the CC50 at 24 h worked out at 61.4 µM.
